Measured values: publication PMC3717983 (Journal of medicinal chemistry, 2013)
Read-outs that look alike come from different tables or passages of the source. Marks after values point to notes of the source that are not given here.

Columns and labels:
Format in all cases: biochemical
K169A thrombin = K169A thrombin (Homo sapiens, UniProt P00734, K537A); assay: Inhibition of recombinant thrombin, S2238 hydrolysis assay; settings: overnight 25 °C
Procedure, shortened: (§1)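 Recombinant wild-type and Ala-mutant thrombins were made in […] form by PCR mutagenesis, expressed in BHK cells, HPC4 immunoaffinity-purified and activated. Active-site concentration came from amidolytic assay and antithrombin titration. Enzyme (1.5–7.5 nM final) was incubated with test compound overnight at 25 °C in pH 7.4 Tris buffer. S2238 was added and initial rate read at 405 nm. At least 9–10 concentrations were fitted by logistic equation for apparent IC50, HS, Y0 and YM. Mutant IC50 is expressed relative to recombinant wild type.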

R233A thrombin = R233A thrombin (Homo sapiens, UniProt P00734, R608A); assay: as above
Procedure, shortened: as §1

R101A thrombin = R101A thrombin (Homo sapiens, UniProt P00734, R461A); assay: as above; settings: overnight 25 °C
Procedure, shortened: as §1

human α-thrombin [1] = biological target: T1, human α-thrombin (Homo sapiens, UniProt P00734)
Procedure, shortened: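 Human α-thrombin (5 nM) was preincubated with fixed test compound concentrations (0–9.90 μM), either overnight at 25 °C or 2 h at 37 °C, in 20 mM Tris-HCl pH 7.4 with 100 mM NaCl, 2.5 mM CaCl2 and 0.1% PEG8000. Initial rates of Spectrozyme TH hydrolysis (2–80 μM) were read at 405 nm, at under 10% substrate consumption. Standard Michaelis-Menten fit gave KM and VMAX.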

human plasma [2] = assay: Human plasma clotting assay, activated partial thromboplastin time
Procedure, shortened: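 APTT on a fibrometer using a one-stage recalcification assay. Citrated human plasma, test compound or vehicle, and pre-warmed 0.2% ellagic acid were mixed and incubated 4 min. Clotting was started with 25 mM CaCl2 at 37 °C and clotting time recorded. Run in duplicate. A quadratic trend line gave the concentration that doubles APTT.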

R93A thrombin = R93A thrombin (Homo sapiens, UniProt P00734, R452A); assay: Inhibition of recombinant thrombin, S2238 hydrolysis assay; settings: overnight 25 °C
Procedure, shortened: as §1

R126A thrombin = R126A thrombin (Homo sapiens, UniProt P00734, R486A); assay: as above; settings: overnight 25 °C
Procedure, shortened: as §1

K240A thrombin = K240A thrombin (Homo sapiens, UniProt P00734, K615A); assay: as above; settings: overnight 25 °C
Procedure, shortened: as §1

R173A thrombin = R173A thrombin (Homo sapiens, UniProt P00734, R541A); assay: as above; settings: overnight 25 °C
Procedure, shortened: as §1

K236A thrombin = K236A thrombin (Homo sapiens, UniProt P00734, K611A); assay: as above; settings: overnight 25 °C
Procedure, shortened: as §1

R97A thrombin = R97A thrombin (Homo sapiens, UniProt P00734, R456A); assay: as above; settings: overnight 25 °C
Procedure, shortened: as §1

human α-thrombin [3] = biological target: T1, human α-thrombin; assay: Thrombin inhibition by 9a in presence of exosite 1 or exosite 2 ligands
K235A thrombin = K235A thrombin (Homo sapiens, UniProt P00734, K610A); assay: Inhibition of recombinant thrombin, S2238 hydrolysis assay; settings: overnight 25 °C
Procedure, shortened: as §1

R165A thrombin = R165A thrombin (Homo sapiens, UniProt P00734, R533A); assay: as above; settings: overnight 25 °C
Procedure, shortened: as §1

R175A thrombin = R175A thrombin (Homo sapiens, UniProt P00734, R543A); assay: as above; settings: overnight 25 °C
Procedure, shortened: as §1

human α-thrombin [4] = biological target: T1, human α-thrombin; settings: pH 7.4, 25 °C, Spectrozyme TH
[5] = biological target: recombinant wild-type thrombin (rWT) (Homo sapiens, UniProt P00734); assay: Inhibition of recombinant thrombin, S2238 hydrolysis assay; settings: overnight 25 °C
Procedure, shortened: as §1

human plasma [6] = assay: Human plasma clotting assay, prothrombin time; settings: citrated human plasma
Procedure, shortened: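 PT on a fibrometer using a one-stage recalcification assay. Test compound or vehicle was mixed with citrated human plasma and incubated 30 s at 37 °C. Pre-warmed reconstituted thromboplastin was then added and clotting time recorded. Run in duplicate. A quadratic trend line gave the concentration that doubles PT.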

[7] = [9a] 0.63 μM, 2 hr incubation at 37°C
[8] = [9a] 0.63 μM, overnight incubation at 25°C
[9] = [9a] 1.53 μM, 2 hr incubation at 37°C
[10] = [9a] 1.80 μM, overnight incubation at 25°C
[11] = [9a] 3.60 μM, 2 hr incubation at 37°C
[12] = [9a] 3.60 μM, overnight incubation at 25°C
[13] = [9a] 9.90 μM, 2 hr incubation at 37°C
[14] = Heparin (UFH) 4.2 μM, overnight 25 °C
[15] = Heparin (UFH) 25.0 μM, overnight 25 °C
[16] = Heparin (UFH) 42.6 μM, overnight 25 °C
[17] = Hirugen peptide (HirP) 5 nM, overnight 25 °C
[18] = Hirugen peptide (HirP) 15 nM, overnight 25 °C
[19] = Octasaccharide H8 1.0 μM, overnight 25 °C
[20] = Octasaccharide H8 3.0 μM, overnight 25 °C
[21] = Octasaccharide H8 10 μM, overnight 25 °C
[22] = Octasaccharide H8 20 μM, overnight 25 °C
[23] = γ′-Fibrinogen peptide (FibP) 0.2 μM, overnight 25 °C
[24] = γ′-Fibrinogen peptide (FibP) 0.65 μM, overnight 25 °C
[25] = γ′-Fibrinogen peptide (FibP) 2.0 μM, overnight 25 °C
[26] = γ′-Fibrinogen peptide (FibP) 6.5 μM, overnight 25 °C

## CCOC(=O)c1c(C)oc2cc(OC)c(OCc3oc4cc(OC)c(OCc5oc6cc(OC)c(OS(=O)(=O)[O-])cc6c5C(=O)OCC)cc4c3C(=O)OCC)cc12.[Na+] [9a]
K169A thrombin
  HS: 2.1 ± 0.2
  ΔY: 59 ± 3%
R233A thrombin; Arg233Ala thrombin
  fold loss in potency (defect) vs recombinant wild-type: ~ 3 fold
R233A thrombin; R233A, overnight 25 °C
  ΔY: 44 ± 2%
R101A thrombin
  HS: 2.1 ± 0.6
  ΔY: 55 ± 6%
Human α-thrombin [1]; 25 °C
  reduction in KM and VMAX: 0.86–1.2 fold per μM
Human α-thrombin [1]; 37 °C
  reduction in KM and VMAX: 0.4–0.6 fold per μM
Human α-thrombin [1]; [9a] 0.36 μM, overnight incubation at 25°C
  Km: 11.1 ± 2.5 µM
Human α-thrombin [1]; [7]
  Km: 6.7 ± 2.3 µM
  VMAX: 72 ± 8 mAU/min
Human α-thrombin [1]; [8]
  Km: 7.7 ± 1.3 µM
  VMAX: 69 ± 3 mAU/min
Human α-thrombin [1]; [9]
  Km: 2.2 ± 0.8 µM
  VMAX: 30 ± 2 mAU/min
Human α-thrombin [1]; [10]
  Km: 3.2 ± 0.5 µM
  VMAX: 35 ± 1 mAU/min
Human α-thrombin [1]; [11]
  Km: 2.7 ± 0.6 µM
  VMAX: 25 ± 1 mAU/min
Human α-thrombin [1]; [12]
  Km: 3.1 ± 0.6 µM
  VMAX: 19 ± 1 mAU/min
Human α-thrombin [1]; [13]
  Km: 1.9 ± 0.6 µM
  VMAX: 15 ± 0.8 mAU/min
Human α-thrombin [1]; both incubation conditions
  mechanism of thrombin inhibition: primarily uncompetitive
Human plasma [2]; LMWLs from ref 15
  times less potent in plasma anticoagulation than sulfated LMWLs: 10 times
Human plasma [2]; citrated human plasma
  concentration required for a 2-fold increase in APTT: 139 µM
R93A thrombin
  HS: 1.8 ± 0.3
  ΔY: 66 ± 6%
R126A thrombin
  HS: 1.8 ± 0.5
  ΔY: 65 ± 11%
K240A thrombin
  HS: 2.3 ± 0.4
  ΔY: 49 ± 3%
R173A thrombin
  HS: 2.4 ± 0.7
  ΔY: 62 ± 8%
K236A thrombin
  HS: 3.0 ± 0.3
  ΔY: 52 ± 1%
R97A thrombin
  HS: 2.6 ± 0.5
  ΔY: 47 ± 3%
Human α-thrombin [3]; 0 μM competitor
  logIC50: −6.17 ± 0.03
  ΔY: 79 ± 9%
Human α-thrombin [3]; [14]
  HS: 2.2 ± 0.4
  ΔY: 71 ± 7%
Human α-thrombin [3]; Heparin (UFH) 12.8 μM, overnight 25 °C
  HS: 1.8 ± 0.2
Human α-thrombin [3]; [15]
  HS: 1.7 ± 0.2
  ΔY: 81 ± 10%
Human α-thrombin [3]; [16]
  HS: 1.2 ± 0.2
  ΔY: ~90 ^c %
Human α-thrombin [3]; Hirugen peptide (HirP) 3 nM, overnight 25 °C
  ΔY: 44 ± 2%
Human α-thrombin [3]; [17]
  HS: 2.4 ± 0.3
  ΔY: 46 ± 2%
Human α-thrombin [3]; [18]
  HS: 3.0 ± 0.7
  ΔY: 43 ± 1%
Human α-thrombin [3]; [19]
  HS: 2.3 ± 0.3
  ΔY: 58 ± 3%
Human α-thrombin [3]; [20]
  HS: 2.6 ± 0.6
  ΔY: 54 ± 4%
Human α-thrombin [3]; [21]
  HS: 2.8 ± 0.4
  ΔY: 50 ± 2%
Human α-thrombin [3]; [22]
  HS: 2.6 ± 0.5
  ΔY: 49 ± 2%
Human α-thrombin [3]; [23]
  HS: 2.4 ± 0.3
  ΔY: 73 ± 8%
Human α-thrombin [3]; [24]
  HS: 2.1 ± 0.3
  ΔY: 71 ± 8%
Human α-thrombin [3]; [25]
  HS: 3.3 ± 0.6
  ΔY: 67 ± 4%
Human α-thrombin [3]; [26]
  HS: 2.1 ± 0.6
  ΔY: 65 ± 7%
K235A thrombin
  ΔY: 50 ± 1%
R165A thrombin
  HS: 1.1 ± 0.3
  ΔY: 61 ± 8%
R175A thrombin
  ΔY: 37 ± 3%
Human α-thrombin [4]
  logIC50: −6.17 ± 0.03
[5]
  HS: 3.4 ± 0.5 ^b
  ΔY: 49 ± 2%
Human plasma [6]
  concentration required for a 2-fold increase in PT: 568 µM
